Measured values of several laboratories.
Target: Fibroblast growth factor receptor 2 (FGFR2, Homo sapiens, UniProt P21802)

N#Cc1ccc(NC(=O)Nc2ccccc2)cc1
remaining binding (cell-free assay, competition with immobilised ligand; 25 µM): 100%

CN1CCN(C(=O)c2ccc(NC(=O)Nc3ccc(N(C)c4ccnc(Nc5ccc(CS(C)(=O)=O)cc5)n4)cc3)cc2)CC1
remaining binding (binding, competition with immobilised ligand; 1 µM): 99%

C1=C/COCc2cc(ccc2OCCN2CCCC2)Nc2nccc(n2)-c2cccc(c2)COC/1
remaining binding (binding; 0.1 µM): 94%

CO[C@@H]1[C@H](N(C)C(=O)c2ccccc2)C[C@H]2O[C@]1(C)n1c3ccccc3c3c4c(c5c6ccccc6n2c5c31)C(=O)NC4
inhibition (enzyme activity, inhibitor; 1 µM): 42%

CCCCC(=O)Nc1ccc(-c2ccc3ncn(CCC)c(=O)c3c2)cn1
remaining binding (binding, competition with immobilised ligand; 0.5 µM): 86%

Cc1ccc(NC(=O)c2ccnc(C(F)(F)F)c2)cc1-c1cc(OCCO)nc(N2CCOCC2)c1
remaining binding (binding, competition with immobilised ligand; 1 µM): 91%

C=CC(=O)N1CCC([C@@H]2CCNc3c(C(N)=O)c(-c4ccc(Oc5ccccc5)cc4)nn32)CC1
inhibition (cell-free assay; 1 µM): 14%

COc1ccc2oc(-c3ccc4nc(N)oc4c3)c/c(=N\c3ccccc3NC(=O)CCN)c2c1
remaining binding (binding; 1 µM): 95%

CC(C)S(=O)(=O)c1ccc2nccc(Nc3ccc4sc(C5CCCC5)nc4c3)c2c1
activity vs control (enzyme activity, inhibitor; 1 µM): 110%
